We go through 23 molecules from ChEMBL document CHEMBL1132375, “Synthesis and biochemical evaluation of 3-fluoromethyl-1,2,3, 4-tetrahydroisoquinolines as selective inhibitors of phenylethanolamine N-methyltransferase versus the alpha(2)-adrenoceptor” (J Med Chem, 1999).

What is called Ki is a dissociation constant, usually derived from enzyme kinetics or from competition with a known ligand. Lower therefore signals tighter binding.

For assay [1], the target named is Adrenergic receptor alpha-2 (Rattus norvegicus) (UniProt P22086+P19328+P22909). Nature of the assay: Ratio for binding affinity towards alpha-2 adrenoceptor to PNMT. The class given is protein assay. The procedure, abridged:
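Ratio of α2-adrenoceptor Ki (rat cortex, [3H]clonidine binding) to PNMT Ki (bovine adrenal enzyme, radiochemical assay with phenylethanolamine substrate).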

Assay [2] concerns the target T1, Adrenergic receptor alpha-2 (Rattus norvegicus, UniProt P22086+P19328+P22909).
T1 sequence (P22086 whole entry): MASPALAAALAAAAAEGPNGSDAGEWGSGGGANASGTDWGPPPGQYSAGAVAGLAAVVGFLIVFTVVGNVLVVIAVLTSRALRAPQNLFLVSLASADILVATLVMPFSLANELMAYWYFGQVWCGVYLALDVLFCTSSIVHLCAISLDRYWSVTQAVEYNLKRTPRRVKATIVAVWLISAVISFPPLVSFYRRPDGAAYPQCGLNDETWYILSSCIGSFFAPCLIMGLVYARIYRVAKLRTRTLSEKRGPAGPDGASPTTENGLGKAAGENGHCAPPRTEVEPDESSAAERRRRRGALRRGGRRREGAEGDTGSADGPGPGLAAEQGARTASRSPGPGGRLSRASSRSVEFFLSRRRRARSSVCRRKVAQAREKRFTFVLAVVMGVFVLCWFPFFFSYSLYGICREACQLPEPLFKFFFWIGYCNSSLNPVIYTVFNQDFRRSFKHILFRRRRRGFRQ
T1 sequence (P19328 whole entry): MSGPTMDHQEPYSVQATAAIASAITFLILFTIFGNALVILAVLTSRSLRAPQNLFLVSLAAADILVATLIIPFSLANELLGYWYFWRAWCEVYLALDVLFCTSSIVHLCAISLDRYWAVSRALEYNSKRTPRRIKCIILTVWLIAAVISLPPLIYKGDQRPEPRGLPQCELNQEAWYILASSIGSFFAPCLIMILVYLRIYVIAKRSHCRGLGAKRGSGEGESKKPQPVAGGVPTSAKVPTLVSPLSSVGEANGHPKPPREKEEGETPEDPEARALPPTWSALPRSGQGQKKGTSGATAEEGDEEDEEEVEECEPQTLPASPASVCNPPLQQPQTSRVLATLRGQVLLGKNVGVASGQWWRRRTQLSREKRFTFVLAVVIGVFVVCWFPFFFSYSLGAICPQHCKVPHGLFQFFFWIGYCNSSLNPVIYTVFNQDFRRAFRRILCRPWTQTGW
T1 sequence (P22909 whole entry): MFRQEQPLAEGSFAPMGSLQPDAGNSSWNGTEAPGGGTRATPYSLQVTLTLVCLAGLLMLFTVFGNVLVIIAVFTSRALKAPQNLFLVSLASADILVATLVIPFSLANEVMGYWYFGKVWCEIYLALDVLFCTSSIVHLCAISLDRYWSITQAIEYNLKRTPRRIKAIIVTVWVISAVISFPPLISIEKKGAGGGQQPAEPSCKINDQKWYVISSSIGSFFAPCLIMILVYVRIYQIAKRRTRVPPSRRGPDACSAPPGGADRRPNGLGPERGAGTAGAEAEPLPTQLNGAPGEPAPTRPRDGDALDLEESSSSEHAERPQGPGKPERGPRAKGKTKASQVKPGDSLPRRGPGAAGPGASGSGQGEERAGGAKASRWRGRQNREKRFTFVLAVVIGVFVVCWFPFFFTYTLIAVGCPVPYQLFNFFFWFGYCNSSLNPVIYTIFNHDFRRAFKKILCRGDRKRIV
The assay is described as follows: Compound was tested in vitro for its affinity towards rat Alpha-2 adrenergic receptor. The class given is protein assay. The procedure, abridged: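 Membranes from male Sprague-Dawley rat cortex, homogenized in ice-cold 50 mM Tris/HCl pH 7.7 and washed by three 50000g spins. Incubated with [3H]clonidine (final 2.0 nM) and varied inhibitor concentrations, 25 °C for 30 min, then vacuum-filtered on GF/B and counted. Nonspecific binding with 2 μM phentolamine. IC50 by log-probit, converted to Ki = IC50/(1+[clonidine]/KD).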

Assay [3] has as its target T2, Phenylethanolamine N-methyltransferase (Bos taurus, UniProt P10938).
T2 sequence (P10938 whole entry): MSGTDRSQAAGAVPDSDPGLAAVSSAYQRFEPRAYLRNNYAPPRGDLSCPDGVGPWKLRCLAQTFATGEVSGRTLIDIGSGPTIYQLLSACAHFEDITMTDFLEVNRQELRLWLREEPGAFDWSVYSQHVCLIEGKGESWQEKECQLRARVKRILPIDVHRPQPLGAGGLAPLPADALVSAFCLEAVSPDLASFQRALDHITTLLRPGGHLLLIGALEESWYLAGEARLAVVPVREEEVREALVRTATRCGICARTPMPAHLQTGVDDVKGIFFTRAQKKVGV
The assay is described as follows: Affinity for bovine Phenylethanolamine N-Methyltransferase (PNMT).

Assay [4] concerns the target T2, Phenylethanolamine N-methyltransferase. The assay is described as follows: Affinity for bovine Phenylethanolamine N-Methyltransferase.

Consider `CS(=O)(=O)c1ccc2c(c1)CNC(C(F)(F)F)C2` (centres undefined), for which the Ratio in assay [1] was 110.
Turning to `FCC1Cc2ccc(Br)cc2CN1` (centres undefined), the Ki is 6.4 µM in assay [2] and 640 nM in assay [3]. In addition, the Ratio in assay [1] is 10.
The like results for `[N-]=[N+]=Nc1ccc2c(c1)CNC(CF)C2` (centres undefined) were, in that order, 47 µM, 1700 nM and 28.
Take `O=[N+]([O-])c1ccc2c(c1)CNC(CF)C2` (centres undefined): the Ki turned out to be 540 nM in assay [4] and 76 µM in assay [2]. Besides, the Ratio in assay [1] was 140.
As for `COc1ccc2c3c([nH]c2c1)C=NCC3`, in assay [1], the Ratio was determined as 4.4.
On the same count and under the same terms, as for `COCC1Cc2ccccc2CN1` (centres undefined), the figure is 0.3.
Still for that read-out and setting: next, `Clc1ccc2c(c1Cl)CNCC2`: 0.095.
Take `O=S(=O)(NCc1ccccc1)c1ccc2c(c1)CNC(CF)C2` (centres undefined): the results for the Ki in assay [4] and in assay [2] were 6500 nM and 110 µM, respectively. Further, the Ratio in assay [1] worked out at 17.
Turning to `NS(=O)(=O)c1ccc2c(c1)CNC(CF)C2` (centres undefined), the values for the Ki in assay [4] and in assay [2] were 660 nM and 680 µM, respectively. Moreover, the Ratio in assay [1] came out at 1000.
Take `NS(=O)(=O)c1ccc2c(c1)CNC(CO)C2` (centres undefined): in assay [1], the Ratio amounted to 4100.
As for `CC1Cc2ccccc2CN1` (centres undefined), the Ratio in assay [1] came to 0.36.
Take `N#Cc1ccc2c(c1)CNC(CF)C2` (centres undefined): the results for the Ki in assay [4] and in assay [2] were 1100 nM and 460 µM, respectively. Besides, in assay [1], the Ratio came to 420.
With `FCC1Cc2ccc(I)cc2CN1` (centres undefined), the figures for the Ki in assay [4] and in assay [2] were 210 nM and 7.1 µM, respectively. Moreover, in assay [1], the Ratio is 34.
On to `CS(=O)(=O)c1ccc2c(c1)CNC(CO)C2` (centres undefined), for which, in assay [1], the Ratio was determined as 1000.
Still for that read-out and setting: next, `CCC1Cc2ccccc2CN1` (centres undefined): 0.028.
Regarding `FCC1Cc2ccccc2CN1` (centres undefined), the results for the Ki in assay [2] and in assay [3] were 3.8 µM and 1500 nM, respectively. Besides, in assay [1], the Ratio turned out to be 2.5.
The like results for `FCC1Cc2ccc(N=C=S)cc2CN1` (centres undefined) were, in that order, 22 µM, 570 nM and 39.
Consider `O=S(=O)(Nc1ccc(Cl)cc1)c1ccc2c(c1)CNC(CF)C2` (centres undefined), for which the Ki amounted to 740 nM in assay [4] and 160 µM in assay [2]. Besides, the Ratio in assay [1] stood at 220.
On to `FC(F)(F)C1Cc2ccc(Br)cc2CN1` (centres undefined), for which the Ratio in assay [1] was 1900.
Regarding `CS(=O)(=O)c1ccc2c(c1)CNC(CF)C2` (centres undefined), the inhibition constant (Ki) came to 1600 nM in assay [4] and 230 µM in assay [2]. The Ratio in assay [1] stood at 140.
Take `FCC1Cc2ccc(C(F)(F)F)cc2CN1` (centres undefined): the Ki in assay [2] was found to be 41 µM; in assay [3], 320 nM. The Ratio in assay [1] was determined as 130.
For `OCC1Cc2ccccc2CN1` (centres undefined), the Ratio in assay [1] amounted to 6.
Turning to `CNS(=O)(=O)c1ccc2c(c1)CNC(CF)C2` (centres undefined), the Ki in assay [4] was found to be 2400 nM; in assay [2], 310 µM. Further, in assay [1], the Ratio came out at 130.
